Activity calls are given as the source filed them. The rule behind the calls is not given here.
How the values were obtained:
SK-N-BE(2) [1] = test: Upregulation of NAGLU protein expression in NAGLU-silenced human SK-NBE cell clones at 20 uM incubated for 24 hrs by western blot analysis; format: functional, cell-based
Method in brief: (§1)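 Western blot of control SK-NBE clone and NAGLU-shRNA SK-NBE clone (RPMI, 10% FBS, puromycin 0.7 μg/mL) after 24 h at 20 μM. Lysis, Bradford assay, 50 μg per lane, nitrocellulose transfer, anti-NAGLU antibody overnight at 4 °C, HRP secondary and ECL. GAPDH re-probe for loading.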

SK-N-BE(2) [2] = test: Inhibition of lysosomal defects in NAGLU-silenced human SK-NBE cell clones assessed as reduction in accumulation of enlarged LAMP1-positive lysosomal structures within the cytoplasm at 20 uM incubated for 48 hrs by LAMP1 staining based indirect immunofluorescence assay; format: functional
Method in brief: (§2)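 Control and NAGLU-silenced SK-NBE clones grown on coverslips with 20 μM compound for 48 h. Fixed in 3.7% formaldehyde, permeabilized with saponin/BSA buffer, stained with anti-Lamp1 or anti-HS 10E4 for 1 h, then Alexa secondaries. Confocal imaging with 63× objective. Scored as percent cells with enlarged Lamp1 structures or membrane HS, plus mean fluorescence intensity, over 50 random cells from three experiments.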

SK-N-BE(2) [3] = test: Effect on lysosome size and distribution in human SK-NBE cell clone assessed as at 20 uM incubated for 48 hrs by LAMP1 staining based indirect immunofluorescence assay; format: functional; method in brief: as §2
HaCaT [4] = test: Cytotoxicity against human HaCaT cells assessed as induction of apoptosis upto 100 uM; format: toxicity, cell-based
HaCaT [5] = test: Antiproliferative activity against human HaCaT cells upto 100 uM; format: toxicity, cell-based
[6] = Antiproliferative activity against human CuFi cells upto 100 uM; format: toxicity, cell-based
SK-N-BE(2) [7] = test: Inhibition of lysosomal defects in NAGLU-silenced human SK-NBE cell clones assessed as dispersion of lysosomes all over the cytoplasm at 20 uM incubated for 48 hrs by LAMP1 staining based indirect immunofluorescence assay; format: functional; method in brief: as §2
SK-N-BE(2) [8] = test: Effect on heparan sulfate changes in human SK-NBE cell membrane at 20 uM incubated for 48 hrs by indirect immunofluorescence staining analysis; format: functional, cell-based; method in brief: as §2
Fibroblast [9] = test: Inhibition of lysosomal defects in Sanfilippo-B patient derived human fibroblast cells assessed as reduction in accumulation of enlarged LAMP1-positive lysosomal structures within the cytoplasm at 20 uM incubated for 48 hrs by LAMP1 staining based indirect immunofluorescence assay; format: functional, cell-based
Method in brief: (§3)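 HDFa, MPS IIIA, MPS IIIB and MPS I patient fibroblasts in DMEM, 10% FBS, grown 48 h on coverslips with 20 μM compound. Double immunostained for HS (10E4) and Lamp1 with DAPI, confocal imaging. Mean fluorescence intensity expressed relative to untreated cells (d-enantiomers: percent positive cells), 50 random cells from three experiments.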

Fibroblast [10] = test: Effect on heparan sulfate changes in human fibroblast cells at 20 uM incubated for 48 hrs by indirect immunofluorescence staining analysis; format: functional, cell-based; method in brief: as §3
Fibroblast [11] = test: Inhibition of lysosomal defects in MPS-1 patient derived human fibroblast cells assessed as reduction in accumulation of enlarged LAMP1-positive lysosomal structures within the cytoplasm at 40 uM incubated for 48 hrs by LAMP1 staining based indirect immunofluorescence assay; format: functional, cell-based
Method in brief: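 MPS I patient fibroblasts grown on coverslips with 40 μM compound for 48 h. Immunostained for HS (10E4) and Lamp1 with DAPI, imaged by confocal microscopy. Mean fluorescence intensity expressed relative to untreated cells, 50 random cells from three independent experiments.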

HeLa [12] = test: Inhibition of heparan sulfate accumulation on cell membrane in human HeLa cells at 20 uM incubated for 48 hrs by indirect immunofluorescence staining analysis; format: functional, cell-based
Method in brief: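 HeLa cells grown 48 h with compound, then immunostained with anti-HS antibody 10E4 to gauge membrane HS.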

HeLa [13] = test: Downregulation of EXT2 protein expression in human HeLa cells at 20 uM incubated for 24 hrs by western blot analysis; format: functional, cell-based
SK-N-BE(2) [14] = test: Upregulation of NAGLU protein expression in human SK-NBE cells at 20 uM incubated for 24 hrs by western blot analysis; format: functional, cell-based; method in brief: as §1
[15] = system: Alpha-N-acetylglucosaminidase (Homo sapiens), P54802 [UNDEFINED MUTATION]; test: Stabilization of mutated NAGLU in Sanfilippo-B patient derived human fibroblast cells assessed as increase in NAGLU activity using 4-methylumbelliferyl-N-acetyl-alpha-D-glucosaminide as substrate at 20 uM cells pretreated for 2 hrs with substrate followed by compound addition by fluorescence based analysis; format: cell-based
Method in brief: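 Pellets of 5 × 10^5 MPS IIIB or HDFa fibroblasts lysed by 10 freeze–thaw cycles and clarified at 4 °C; protein by Lowry. Lysate incubated 2 h with 2 mM 4-methylumbelliferyl-N-acetyl-α-D-glucosaminide stock in 0.2 M Na-acetate pH 4.5, compound added at 20 μM. Activity normalized to protein, expressed as nmol substrate hydrolysed per h per mg.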

[16] = biological target: T1, Alpha-N-acetylglucosaminidase (Homo sapiens) (UniProt P54802); test: Inhibition of NAGLU in human HDFa cells using 4-methylumbelliferyl-N-acetyl-alpha-D-glucosaminide as substrate upto 1 mM by fluorescence based analysis; format: cell-based
T1 sequence (whole entry): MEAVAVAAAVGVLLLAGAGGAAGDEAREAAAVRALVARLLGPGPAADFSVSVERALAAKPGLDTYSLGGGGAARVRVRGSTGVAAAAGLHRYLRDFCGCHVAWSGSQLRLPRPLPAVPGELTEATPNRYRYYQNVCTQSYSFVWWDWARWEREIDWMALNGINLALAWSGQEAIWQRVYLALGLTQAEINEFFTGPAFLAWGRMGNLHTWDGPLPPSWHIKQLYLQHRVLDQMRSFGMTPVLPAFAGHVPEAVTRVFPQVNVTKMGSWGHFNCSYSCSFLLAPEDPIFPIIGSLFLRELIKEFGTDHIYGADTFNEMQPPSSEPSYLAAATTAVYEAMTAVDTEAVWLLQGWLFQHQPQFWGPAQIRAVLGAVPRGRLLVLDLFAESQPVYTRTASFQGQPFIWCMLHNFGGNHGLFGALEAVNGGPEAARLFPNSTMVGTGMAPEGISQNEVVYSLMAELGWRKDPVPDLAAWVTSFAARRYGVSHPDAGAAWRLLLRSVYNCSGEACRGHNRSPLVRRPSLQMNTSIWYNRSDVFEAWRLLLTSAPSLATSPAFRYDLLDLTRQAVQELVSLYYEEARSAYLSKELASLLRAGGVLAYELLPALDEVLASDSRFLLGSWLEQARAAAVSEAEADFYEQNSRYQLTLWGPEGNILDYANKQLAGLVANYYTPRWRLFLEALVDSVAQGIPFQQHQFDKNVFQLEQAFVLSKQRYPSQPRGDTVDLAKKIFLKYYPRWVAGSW
Method in brief: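 HDFa fibroblast lysate (freeze–thaw, Lowry protein) incubated 2 h with 4-methylumbelliferyl-N-acetyl-α-D-glucosaminide (2 mM substrate solution) in Na-acetate buffer pH 4.5, compound added to the reaction up to 1 mM. Fluorogenic hydrolysis normalized per mg protein per hour.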

SK-N-BE(2) [17] = test: Inhibition of amyloid beta (1 to 42) accumulation in cytoplasm of NAGLU-silenced human SK-NBE cell clones at 20 uM incubated for 48 hrs by indirect immunofluorescence staining based analysis; format: functional
Method in brief: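 NAGLU-silenced SK-NBE clone on coverslips, exposed to 20 μM compound for 48 h. Cells fixed in formaldehyde, permeabilized with saponin, stained with anti-Aβ1-42 antibody and fluorescent secondary, imaged by confocal microscopy. Cells bearing Aβ1-42-positive structures counted among 50 random cells from three independent experiments; untreated clone as comparator.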

Activity [15]	inhibition [16]	Structure (SMILES)	Activity (SK-N-BE(2) [1])	inhibition (SK-N-BE(2) [2])	Activity (SK-N-BE(2) [3])	Activity (HaCaT [4])	Activity (HaCaT [5])	Activity [6]	inhibition (SK-N-BE(2) [7])	Activity (SK-N-BE(2) [8])	inhibition (Fibroblast [9])	Activity (Fibroblast [10])	inhibition (Fibroblast [11])	inhibition (HeLa [12])	inhibition (HeLa [13])	Activity (SK-N-BE(2) [14])	inhibition (SK-N-BE(2) [17])
Active	inactive	Cl.OC[C@@H]1NC[C@@H](O)[C@H](O)[C@H]1O	inactive	Active	inactive	Non-Toxic	Non-Toxic	Non-Toxic	Active	inactive	Active	inactive	Active	Active	Active	Active	Active
Active	inactive	Cl.OC[C@H]1[C@H](O)[C@@H](O)[C@H](O)CN1CCCCCOCC12CC3CC(CC(C3)C1)C2	inactive	Active	inactive	Non-Toxic	Non-Toxic	Non-Toxic	Active	inactive	Active	inactive	Active	Active	inactive	Active	Active
	inactive	CCCCN1C[C@@H](O)[C@H](O)[C@@H](O)[C@@H]1CO.Cl	inactive	Active	inactive	Non-Toxic	Non-Toxic	Non-Toxic	Active	inactive	Active	inactive	Active	Active	Active	Active	Active

Structure (SMILES)	Activity [15]	inhibition [16]	Activity (SK-N-BE(2) [1])	inhibition (SK-N-BE(2) [2])	Activity (SK-N-BE(2) [3])	Activity (HaCaT [4])	Activity (HaCaT [5])	Activity [6]	inhibition (SK-N-BE(2) [7])	Activity (SK-N-BE(2) [8])	inhibition (Fibroblast [9])	Activity (Fibroblast [10])	inhibition (Fibroblast [11])	inhibition (HeLa [12])	inhibition (HeLa [13])	Activity (SK-N-BE(2) [14])	inhibition (SK-N-BE(2) [17])
COCCCCCCCCCN1C[C@@H](O)[C@H](O)[C@@H](O)[C@@H]1CO.Cl	Active	inactive	inactive	Active	inactive	Non-Toxic	Non-Toxic	Non-Toxic	Active	inactive	Active	inactive	Active	Active	inactive	Active	Active

— ChEMBL document CHEMBL5380783, “N-Substituted l-Iminosugars for the Treatment of Sanfilippo Type B Syndrome” (J Med Chem, 2023)
